An excerpt weighted towards active compounds, which were near 1.9% of everything screened.
CHRM5 antagonist: blocks acetylcholine activation of human M5 receptor. inhibition, % at 3 µM. CHO-hM5 cells, Fluo-8 calcium fluorescence, ACh EC80. 0.59% of 360,000 active;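 active means inhibition above a per-plate cutoff, the mean of that plate's test compounds plus 3 SD, cut at about 27% in these data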;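 further: 0% = acetylcholine EC80 with DMSO and 100% = DMSO without agonist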
M5 ag: agonists of human muscarinic M5 receptor (CHRM5). activation, % at 3 µM. 0.19% of 360,000 active. AID 624037. P08912. CHO-K1 hM5 cells, Fluo-8 calcium fluorescence; 0% DMSO wells, 100% maximal acetylcholine response;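 active means activation above the run's mean over test compounds plus 3 SD, cut at about 23% in these data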;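 further: signal is peak over basal fluorescence ratio across the kinetic read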
CHRM4 agonist: agonists of human muscarinic M4 receptor (CHRM4); 0.14% of 360,000 active; CHO-K1 hM4/Gqi5, Fluo-8 calcium fluorescence; vehicle 0%, full acetylcholine response 100%; activation, % at 3 µM;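 active means activation above the run mean over all test wells plus 3 SD, cut at about 32% in these data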;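 further: peak over basal fluorescence ratio per well then scaled between controls; 0% = DMSO wells and 100% = acetylcholine at EC100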
Target sequence (P08173 whole entry, looked up): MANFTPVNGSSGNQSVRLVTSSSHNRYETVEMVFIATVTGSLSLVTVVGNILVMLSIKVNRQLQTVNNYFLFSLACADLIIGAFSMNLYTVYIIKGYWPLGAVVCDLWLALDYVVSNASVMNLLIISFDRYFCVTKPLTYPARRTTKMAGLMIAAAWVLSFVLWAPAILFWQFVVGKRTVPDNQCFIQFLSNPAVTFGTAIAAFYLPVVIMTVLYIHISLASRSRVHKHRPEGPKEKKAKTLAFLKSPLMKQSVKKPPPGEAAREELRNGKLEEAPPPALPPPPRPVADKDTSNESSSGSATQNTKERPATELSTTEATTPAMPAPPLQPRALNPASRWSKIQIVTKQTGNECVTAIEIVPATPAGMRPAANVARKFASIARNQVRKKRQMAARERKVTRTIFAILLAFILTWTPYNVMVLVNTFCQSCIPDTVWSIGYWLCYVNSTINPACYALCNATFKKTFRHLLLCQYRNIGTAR
CHRM5 PAM: potentiates acetylcholine response at human M5 receptor; P08912; CHO-K1 hM5, Fluo-8 calcium, ACh EC20 PAM; 0% = ACh EC20, 100% = ACh EC100; activation, % at 3 µM; 0.3% of 360,000 active; AID 624038;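 active means activation above the run cutoff, the mean activation of all test compounds plus 3 SD, cut at about 18% in these data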
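system = human M5 receptor in CHO-K1 cells | compound = one concentration, 3 µM final (nominal) | schedule = Post-acetylcholine fluorescence recording 140 s | signal = Fluo-8 calcium dye fluorescence, kinetic read | benchmarks = low control EC20 acetylcholine (0%), high control EC100 acetylcholine (100%) | repeats = singlicate, one well per test compound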
M4 antag: blocks acetylcholine activation of human M4 receptor. P08173. CHO-hM4 cells, ACh EC80, Fluo-8 calcium fluorescence. inhibition, % at 3 µM. 0.73% of 360,000 active. AID 624125;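 active means inhibition above its plate's cutoff, the mean inhibition of sample wells plus 3 SD, cut at about 27% in these data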;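 further: 0% = acetylcholine EC80 with DMSO and 100% = DMSO without agonist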
M4 PAM: CHRM4 positive allosteric modulation; 0.4% of 360,000 active; P08173; activation, % at 3 µM; CHO-K1 hM4/Gqi5, Fluo-8 calcium fluorescence, ACh EC20; 0% = ACh EC20, 100% = maximal ACh; AID 624126;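 active means activation above its plate's cutoff, the mean activation of sample wells plus 3 SD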
Starred values were filed as active, the others as inactive.

SMILES	CHRM5 antagonist	M5 ag	CHRM4 agonist	CHRM5 PAM	M4 antag	M4 PAM
Cc1ccccc1C1c2[nH]c3ccccc3c2C[C@H]2C(=O)N(c3ccccc3C(=O)NCCCN3CCOCC3)C(=O)N12 (stereo partly drawn)	7	3	14	-5	12	-12
CSc1nsc(SC)c1C(=O)Nc1ccc(C(C)(C)C)cc1	4	-11	-1	-10	3	-12
Cc1ccc(C(=O)NC(NC(=S)Nc2ccc(S(N)(=O)=O)cc2)C(Cl)(Cl)Cl)cc1 (stereo not drawn)	8	-3	3	-8	18	0
O=S(=O)(Nc1nc2ccccc2[nH]1)c1ccc(Cl)cc1	50*	-7	5	-17	67*	-29
Cc1ccc([N+](=O)[O-])cc1NC(=O)Nc1cccc(F)c1	30*	10	23	-17	22	-16
CC(C)(C)OC(=O)N[C@@H](Cc1ccccc1)c1nnc(SCC(N)=O)o1	2	2	0	-1	-7	-12
O=C(O)c1ccccc1C(=O)NCc1ccc2c(c1)OCO2	7	-5	0	-1	8	3
Cc1nc(N)[nH]c(=O)c1CCCNc1ccc([N+](=O)[O-])cc1	19	3	1	-6	11	0
CCOc1cccc(-c2c(C(=O)N/N=C/c3ccncc3)nnn2-c2nonc2N)c1	15	-2	3	-6	6	2
O=C(CSc1ccc(-c2nc3ccccc3[nH]2)cn1)Nc1ccc(S(=O)(=O)NC2CC2)cc1	14	-2	9	-16	31*	-21
CCN(Cc1ccncc1)C(=S)Nc1ccccc1	0	-2	1	-7	-12	7
Cc1ccccc1C(=O)NC1CCN(Cc2nnnn2C2CCCC2)CC1	27	-1	0	32*	-7	5
Cn1cc([C@@H]2C[C@H]3CN(Cc4cccc(Cl)c4)C(=O)[C@]34CCCN24)c2ccccc21	12	-3	3	-7	30*	-12
CCOC(=O)c1c(NC(=O)c2ccc(S(=O)(=O)N3CCOCC3)cc2)sc2c1CCN(C)C2	-4	2	2	0	-18	19*
COc1ccccc1/C(C)=N/Oc1cc(N)cc([N+](=O)[O-])c1	5	-5	0	-12	-2	-2
COCCCN(C(=O)c1ccccc1)c1nc(-c2ccc(OC)cc2)cs1	-2	-6	0	-2	10	-4
COc1ccc(-c2csc(NC(=O)Cc3ccccc3F)n2)cc1OC	26	-2	8	-14	45*	-21
Cc1noc(C)c1C(=O)Nc1nnc(-c2ccccc2)s1	0	1	3	-2	-2	4
O=[N+]([O-])c1ccc(S(=O)(=O)c2cccc(C(F)(F)F)c2)nc1	17	-2	3	-2	46*	-6
O=C(c1[nH]c(C(F)(F)F)nc1-c1ccccc1)N1CCN(c2c(Cl)cncc2Cl)CC1	14	36*	46*	-6	3	-7
Cc1cc(C)c2nc(NNC(=O)c3ccc(S(=O)(=O)N4CCc5ccccc5C4)cc3)sc2c1	2	59*	8	-21	-7	-5
Cc1cc(OCc2cc(C(=O)N3CCN(CC4CC4)CC3)no2)cc(C)c1Cl	-3	-5	6	-8	-6	-8
CCOC(=O)C(NC(=O)c1ccccc1)(OCC1(CC)COC1)C(F)(F)F (stereo not drawn)	-1	-2	0	-1	-3	-5
O=C(NC1CC1)C1CC(=O)N(c2ccccc2)C1 (stereo not drawn)	30*	-4	2	-9	-2	7
CCOc1ccc(N2CC(C(=O)Nc3ccncc3)CC2=O)cc1 (stereo not drawn)	-5	1	3	6	-11	6
CCC1CCCCN1CCCNC(=O)CSc1nc2nc(C)c(Cc3ccccc3Cl)c(C)n2n1 (stereo not drawn)	15	-11	1	-10	31*	-10
Cc1ccc(C(=O)C(C)OC(=O)Cc2c[nH]c3ccccc23)cc1 (stereo not drawn)	11	-4	0	2	-3	2

Screening results (PubChem BioAssay)
